Compound activity: PubChem BioAssay, several laboratories
hK5 inh: human KLK5 protease inhibitors, primary screen, biochemical, 1536-well. Kallikrein-5 (Homo sapiens), Q9Y337. recombinant hK5, fluorogenic AMC substrate cleavage. inhibition, % at 5 µM. actives 0.59% (n = 210,000). AID 873, 2007;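 active = inhibition of 40% or more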
Thrombin inh: human alpha-thrombin inhibitors, primary screen, counter-screen for coagulation protease inhibitor project, biochemical, 1536-well, fluorogenic AMC substrate. Prothrombin (Homo sapiens), P00734. Boc-VPR-AMC fluorogenic substrate cleavage. inhibition, % at 5 µM. actives 0.26% (n = 220,000). AID 1046, 2008;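 active = inhibition at or above 40%; inactive = inhibition below 40%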
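signal = AMC fluorescence, 355/460 nm | material = human alpha-thrombin enzyme | control set = enzyme without compound as high, wells lacking enzyme as low | times = reaction at room temperature | read-out basis = percent inhibition scaled between no-compound controls and no-enzyme blanks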
FXIa inh 1536: human FXIa protease inhibitors, primary screen, biochemical, 1536-well; actives 0.14% (n = 220,000); Coagulation factor XI (Homo sapiens), P03951; AID 798, 2007; inhibition, % at 5 µM; purified FXIa, Boc-Glu-Ala-Arg-AMC fluorogenic substrate;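 active = inhibition of at least 40%; inactive = inhibition below 40%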;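 note: fluorescence of freed AMC excited at 355 nm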
Target sequence (P03951 19-387 limits assumed): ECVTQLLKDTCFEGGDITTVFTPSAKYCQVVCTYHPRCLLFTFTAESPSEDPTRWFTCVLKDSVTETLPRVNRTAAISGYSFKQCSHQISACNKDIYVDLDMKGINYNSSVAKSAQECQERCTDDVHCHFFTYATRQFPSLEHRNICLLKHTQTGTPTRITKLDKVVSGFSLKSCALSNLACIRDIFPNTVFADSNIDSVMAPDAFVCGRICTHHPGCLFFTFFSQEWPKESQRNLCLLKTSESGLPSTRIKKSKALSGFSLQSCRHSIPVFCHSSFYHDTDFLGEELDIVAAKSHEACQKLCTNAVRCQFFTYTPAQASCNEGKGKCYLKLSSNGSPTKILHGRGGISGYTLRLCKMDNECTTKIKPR
Target sequence (P03951 388-625 limits assumed): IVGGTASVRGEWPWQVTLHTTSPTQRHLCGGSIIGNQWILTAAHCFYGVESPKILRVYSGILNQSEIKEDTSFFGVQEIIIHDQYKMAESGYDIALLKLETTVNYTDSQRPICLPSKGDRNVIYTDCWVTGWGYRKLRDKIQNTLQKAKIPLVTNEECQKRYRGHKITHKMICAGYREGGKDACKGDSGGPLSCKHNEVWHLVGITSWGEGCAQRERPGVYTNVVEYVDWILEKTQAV
Calpain2 inh: inhibitors of pig calpain II, primary screen, biochemical, fluorogenic peptide substrate, 1536-well; purified calpain II, 30 min; inhibition, % at 16 µM; actives 0.37% (n = 220,000);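 active = inhibition above about 50%, limit read from the data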
FXIIa inh 1536: human FXIIa protease inhibitors, primary screen, biochemical, 1536-well; Coagulation factor XII (Homo sapiens), P00748; purified FXIIa, Boc-QGR-AMC fluorogenic substrate, 2 h; inhibition, % at 5 µM; actives 0.3% (n = 220,000); AID 800, 2007; in the data active = inhibition above about 40%
Of the large screens only hits and unclear results are named; the others gave an inactive call. In the library only some 1.4% were active in any assay of this set; here they are far more common.

O=C(/C=C/c1cccs1)N1CCN(c2ccc(F)cc2)CC1	none
Cc1nnc(SCc2cccc(Oc3ccccc3)c2)n1N	hK5 inh 59
CC(C)c1ccc(-c2c(C#N)c(N)nc(SCC(=O)N3CCCCC3)c2C#N)cc1	none
Nc1ccc(S(=O)(=O)N2CCCC2)cc1	none
CCOC(=O)C1=C(CNCCc2ccc(Cl)cc2)NC(=O)NC1c1cccc([N+](=O)[O-])c1 (centres undefined)	none
COc1ccc(NC(=O)CSc2nnnn2-c2ccc(OC)cc2)cc1	none
COc1ccc(-c2cc([C@H]3[C@@H]4C=CCC[C@@]4(C)C(=O)N3Cc3ccccc3)ccc2F)cc1	hK5 inh 42
CCOc1ccc(S(=O)(=O)Nc2nc3ccccc3nc2Nc2ccc(N3CCOCC3)cc2)cc1	none
Cc1ccc(NC(=O)COC(=O)CCc2ccc(S(=O)(=O)N3CCOCC3)cc2)cc1C	none
COc1ccc(CC(=O)Nc2ccccc2N2CCCCC2)cc1OC	hK5 inh 111.9
COc1ccc(-c2ccc(CCC(=O)O)n2-c2ccccc2O)cc1	Thrombin inh 59
CC1=C(C(=O)OCC2CCCO2)C(c2ccc(C)o2)C2=C(CC(c3ccc(F)cc3)CC2=O)N1 (centres undefined)	FXIIa inh 1536 51
CCN(CC)S(=O)(=O)c1ccc2c(c1)c(=O)c(C(=O)NCc1ccco1)cn2C	Thrombin inh 62
NNc1nc2ccc(F)cc2s1	hK5 inh 42.9
CCSc1nnc(-c2cnn(-c3ccccc3)c2-n2cccc2)n1C	none
CN(Cc1cc2ccccc2[nH]c1=O)S(C)(=O)=O	hK5 inh 47
CCSc1ccccc1C(=O)NC1CCCCC1	none (no result: FXIIa inh 1536)
CCOC(=O)c1cc[nH]c1C	none
COc1ccc(CC(=O)Nc2ccccc2N2CCOCC2)cc1OC	none
Cc1nc(-c2nnc(SCC(=O)Nc3ccc(C(F)(F)F)cc3)n2C)cs1	none
CCOC(=O)C1=C(O)C(=O)N(Cc2cccnc2)C1c1ccc(OC)cc1 (centres undefined)	none
COc1ccc(/C=N/NC(=O)c2ccc(CN3C(=O)c4cccc5cccc3c45)cc2)cc1O	none (no result: hK5 inh)
COc1ccc(C(=O)ON=C2C=C(C)C(=O)C(C)=C2)cc1	FXIIa inh 1536 68
CC1(C)CC(=O)C(N=Nc2ccc(Br)cc2)=C(O)C1	FXIIa inh 1536 75.3
N/C(=N\OC(=O)c1csnn1)c1ccc(C(F)(F)F)cc1	none
CN(Cc1ccon1)C(=O)CC1C(=O)NCCN1CC1CCCCC1 (centres undefined)	FXIa inh 1536 60
CCCn1cnc2cc(NCc3cccc(OC)c3O)ccc21	none
O=C(Nc1ccncc1)c1ccccc1-c1ccccc1	none
COc1ccc(/C=N/Nc2nc(Nc3ccccc3)nc(N3CCCCC3)n2)cc1OC	none
COCC(C)N1CC(O)=C(c2nc(-c3ccc(Cl)cc3)cs2)C1=N (centres undefined)	none
Cc1ccc(S(=O)(=O)Nc2nc3ccccc3nc2Nc2cccc(S(=O)(=O)N3CCCC3)c2)cc1	none
CN(NC1OC(=O)c2ccccc21)c1ncc(Cl)cc1C(F)(F)F (centres undefined)	FXIIa inh 1536 107
Cn1c(N)c(C(=O)COC(=O)C2(c3ccc(F)cc3)CCCC2)c(=O)n(C)c1=O	Calpain2 inh 76.0
Cc1cc(NC(=O)CSc2nc3ccsc3c(=O)n2CCCC(=O)NCCc2ccccc2)no1	Calpain2 inh 50
O=C(Cn1cncc1-c1ccc([N+](=O)[O-])cc1)Nc1ccccc1F	none
O=C(CSc1ncnc2c1oc1ccccc12)Nc1ccccc1C(F)(F)F	hK5 inh 47
Cc1cc(NS(=O)(=O)c2ccc(NC(=S)NC(=O)c3ccc(C(C)(C)C)cc3)cc2)no1	Calpain2 inh 63
COc1cc(C(=O)Nc2nnc(CC(C)C)s2)c([N+](=O)[O-])cc1OC	none
CCOC(=O)c1sc(N(C)C(C)=O)nc1C	FXIIa inh 1536 42.1
Cn1nnnc1SCC(=O)NC1CCCCC1	Calpain2 inh 57
CCOc1ccc(-n2c(SCC(N)=O)nc3c([nH]c4ccccc43)c2=O)cc1	hK5 inh 44
O=C(O)CCSCCCN1C(=O)c2cccc3cccc(c23)C1=O	none
CC(OC(=O)c1ccccc1Nc1ccc(SC(F)F)cc1)C(N)=O (centres undefined)	Calpain2 inh 68
Cc1ccc(CNc2nc(Cl)c(C#N)s2)cc1	Calpain2 inh 75.6
c1ccc(-c2ccc(-c3csnn3)cc2)cc1	none
O=C1C(c2ccccc2)SC(=Nc2ccccc2)N1S(=O)(=O)c1ccccc1 (centres undefined)	Calpain2 inh 53.9
COc1ccc(OC)c(NC(=O)CC2C(=O)NCCN2C(=O)Nc2cccc(Cl)c2)c1 (centres undefined)	FXIIa inh 1536 45
CN(C)S(=O)(=O)c1cccc(C(=O)OCC(=O)N2c3ccccc3NC(=O)C2(C)C)c1	none
Cc1ccccc1C(=O)NNC(=O)c1ccoc1C	hK5 inh 63.2
O=c1c(C(c2ccccc2)c2c(O)sc3ccccc3c2=O)c(O)sc2ccccc12	Calpain2 inh 51.5
CN(C)S(=O)(=O)c1ccc2c(c1)nc(CCC(=O)NCc1ccc(Cl)cc1)n2C	Calpain2 inh 51
COc1cc2c(C(=O)N3CCN(c4cccc(Cl)c4)CC3)cn(CC(C)C)c(=O)c2cc1OC	none
CCc1ccc(C(=O)COC(=O)c2cccnc2Cl)cc1	none
COc1ccccc1CNC(=O)c1ccc(N2CCOCC2)c([N+](=O)[O-])c1	none
CCCCNC(=O)Cc1coc2ccc3ccccc3c12	hK5 inh 58
COc1ccc(C(=O)NC(=S)N2CCCCC2)cc1	hK5 inh 44
Cc1ccc(S(=O)(=O)NN2C(=O)/C(=C/c3cccn3C)SC2=S)cc1	hK5 inh 41
Cc1csc(SCC(=O)NCc2ccccc2Cl)n1	Thrombin inh 47.6
O=C(NCC(=O)N1CCN(S(=O)(=O)/C=C/c2ccccc2)CC1)c1ccccc1F	FXIIa inh 1536 57 (no result: Thrombin inh)
Nc1nc2ccccc2n1C(=O)c1ccccc1	none
C=CCn1c(SCC(=O)NC(=O)c2cccc([N+](=O)[O-])c2)nnc1-c1ccccc1	none
O=C(CCC1CCCN(c2ncccn2)C1)N1CCN(c2ccccn2)CC1 (centres undefined)	none
